According to paper PMC3828522 (Genes & Development, 2013):
Substitutions are numbered along the chain they refer to. Names may count otherwise.

B1: Pho: full-length Drosophila Pleiohomeotic, PRE-binding PcG protein (protein, UniProt Q8ST83 1-520, looked up)
chain: MAYERFGIILQSEQYDEDIGNTKVNQKMNEGNHYDLHRKNAFDRIIHSESKKGDNVINYNIHENDKIKAADNIFSSKLKMNPNMSYEMNINCFKNIGYGENQETSKVLTNSLSNNDINTEESGVVDKNSPFLTLGTTILNSNGKSRRWEQKLVHIKTMEGEFSVTMWASGISDDEYSGSDQIVGASDLLKGKEEFGIDGFTSQQNKEYQKMESKFTNAQTLEMPHPISSVQIMDHLIKERGNLSQENNISERILSKTTLSFEEPILLPDSSSIELVNETAAMTINNHRTLSNHTGNTGDLHALPSSVPFRIGLHEGQVNDCLSTISQSTHQDNTDSTGCGEMNLSEVTVSYTNDKKIACPHKGCNKHFRDSSAMRKHLHTHGPRVHVCAECGKAFVESSKLKRHQLVHTGEKPFQCTFEGCGKRFSLDFNLRTHVRIHTGDRPFVCPFDACNKKFAQSTNLKSHILTHAKAKRNTSISGKSGCSNAESNSQSEDTSANYVKVELQDSVTENHVPFVVYAD
modifications: full-length
B2: Sfmbt 4MBT domain: four malignant brain tumor (4MBT) domain of Drosophila Sfmbt (protein, UniProt Q9VK33 532-980, looked up, fragment)
chain: PTHSYDWLPRLSKENFNAAPVTCFPHAPGCEVWDNLGVGMKVEVENTDCDSIEVIQPGQTPTSFWVATILEIKGYKALMSYEGFDTDSHDFWVNLCNAEVHSVGWCATRGKPLIPPRTIEHKYKDWKDFLVGRLSGARTLPSNFYNKINDSLQSRFRLGLNLECVDKDRISQVRLATVTKIVGKRLFLRYFDSDDGFWCHEDSPIIHPVGWATTVGHNLAAPQDYLERMLAGREAMIEVHEDDATIELFKMNFTFDEYYSDGKTNSFVEGMKLEAVDPLNLSSICPATVMAVLKFGYMMIRIDSYQPDASGSDWFCYHEKSPCIFPAGFCSVNNISVTPPNGYDSRTFTWEGYLRDTGAVAAGQHLFHRIIPDHGFEVGMSLECADLMDPRLVCVATVARVVGRLLKVHFDGWTDEYDQWLDCESADIYPVGWCVLVNHKLEGPPRVAH
modifications: 4MBT domain
B3: Sfmbt^G635K/A638E: full-length Sfmbt with G635K/A638E mutations (protein)
chain: MNPSELRMMWMSSQYNSERITLEDAATLLGHPTVGLSVMEDLSAHQPTLDMNPMMSLMGGDFTGQAAATAAALGVQPGTLIATNSNNLYGFAHMGGLQQQLLQQSAAAAVFQNYAEAMDNDVENGMVGMAMEAVVDDDDQVYGQRDNNFDDNGSELEPKQEIINIDDFVMMNEDNNSYDGTDFMTSSDKDISQSSSSCMAQMPGSLGVPGVEHDLLVPLPDGLLHHKLLGTTLVPAMGTLNGNAFGNIMVSTENTSSKQMQRTYSTAKGANSTATTATCSASTSSALRSQRKTRKIEPVNRPGLVLKTPIAYRGNIDPSVIPIQKDGMAVCKRCGAIGVKHTFYTKSRRFCSMACARGELYSLVLNTKMEGDQATTSSPDPGAGSESADLPGDQQQSQSDIELDLHAAHIKNANYRFRITDQSKITQLNSFGEPMSMGGDAAANNVQMAADETIAALNGGAVGDATAPGSTEEGASTPNSYLSAAPTPKALRLFKDIYPQDDLPQIPKYERLPVPCPQMEKIISIRRRMYDPTHSYDWLPRLSKENFNAAPVTCFPHAPGCEVWDNLGVGMKVEVENTDCDSIEVIQPGQTPTSFWVATILEIKGYKALMSYEGFDTDSHDFWVNLCNAEVHSVKWCETRGKPLIPPRTIEHKYKDWKDFLVGRLSGARTLPSNFYNKINDSLQSRFRLGLNLECVDKDRISQVRLATVTKIVGKRLFLRYFDSDDGFWCHEDSPIIHPVGWATTVGHNLAAPQDYLERMLAGREAMIEVHEDDATIELFKMNFTFDEYYSDGKTNSFVEGMKLEAVDPLNLSSICPATVMAVLKFGYMMIRIDSYQPDASGSDWFCYHEKSPCIFPAGFCSVNNISVTPPNGYDSRTFTWEGYLRDTGAVAAGQHLFHRIIPDHGFEVGMSLECADLMDPRLVCVATVARVVGRLLKVHFDGWTDEYDQWLDCESADIYPVGWCVLVNHKLEGPPRVAHQQAPKPAPKPKIQRKRKPKKGAAGGKTPTDNNTQSVKSRTIALKTTPHLPKLSIKLELKPEHHNAAFYENNQPEEEGDEEDPDADGDGDGSTSHISEQSTTQSSSDLIAGSGSGSGSASLVTLATGSNKTNSSATNNKYIPRLADIDSSEPHLELVPDTWNVYDVSQFLRVNDCTAHCDTFSRNKIDGKRLLQLTKDDIMPLLGMKVGPALKISDLIAQLKCKVNPGRARSHKTNKSPFL
B4: Sfmbt^G635K/A638E-CTAP: Sfmbt double point mutant with C-terminal TAP tag, expressed from transgene (protein)
chain: B3 chain
modifications: left off: TAP tag, C-terminal, kept
B5: Sfmbt-CTAP: wild-type Sfmbt with C-terminal tandem affinity purification tag, expressed from transgene (protein)
chain: B3 chain with K635G, E638A
modifications: left off: TAP tag, C-terminal, kept

Key:
[1] = tested on: Sfmbt 4MBT, Ser633 and Ser673 mutated into proline; assay: GST pull-down and SPR, Sfmbt Ser633/Ser673 to proline mutant; type: binding, Drosophila; conditions: relative to wild type
How it was run: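 Mutant and wild-type 6xHis-tagged Sfmbt 4MBT expressed in E. coli. GST pull-down: GST-Pho spacer (E. coli, GST column plus gel filtration) on beads with 4MBT, 2 h at 4°C in 50 mM Tris-HCl, 150 mM NaCl, 1 mM DTT; three washes, boiled in Laemmli buffer.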

[2] = tested on: double-stranded Pho DNA-binding site; assay: EMSA, DNA binding; set-up: species or system Drosophila; conditions: ^32P end-labeled probe, protein without partner
Scm = assay: Pho:Scm complex formation in vitro; type: binding, Drosophila; conditions: Supplemental Fig. S5C
[3] = tested on: Flag-tagged Pho (full-length); assay: Anti-Flag affinity purification of full-length Pho-Flag:Sfmbt complexes; type: binding, Drosophila; conditions: coimmunoprecipitation, full-length proteins, baculovirus system
How it was run: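 Full-length Pho-Flag with wild-type or mutant Sfmbt expressed and purified in a baculovirus system. Cells lysed by three sonication cycles (30 bursts, 30 sec on ice each). Complexes isolated by anti-Flag affinity purification; bound proteins detected by Western blot with the indicated antibodies.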

endogenous Pho = assay: Pull-down of Sfmbt-CTAP proteins from embryo nuclear extracts; type: binding, Drosophila; conditions: nuclear extracts of 0- to 12-h-old embryos, IgG sepharose, Western blot
PREs of PcG target genes = assay: ChIP of Sfmbt-CTAP proteins at PREs; type: in vivo, Drosophila
How it was run: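 Sfmbt-CTAP transgenes (wild-type, G635K/A638E double mutant, ΔMBT1 truncation) expressed ubiquitously via daughterless-Gal4 in wild-type third instar larvae. Chromatin from imaginal discs and brains; TAP-tagged proteins immunoprecipitated with peroxidase anti-peroxidase via the protein A moiety. Triplicate ChIPs from three independent chromatin preparations per genotype. qPCR read-out given as mean percentage of input precipitated per region, ±SD.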

[4] = tested on: Ubx misexpression in Sfmbt^1 homozygous cell clones; assay: Genetic rescue assay, repression of Ubx in Sfmbt^1 homozygous clones; type: in vivo, Drosophila; conditions: imaginal disc

Molecule | mobility shift / association with DNA [2] | coimmunoprecipitation of endogenous Pho (endogenous Pho) | repression of Ubx in Sfmbt^1 mutant clones [4] | other results
B1 | induces a mobility shift | – | – | binding affinity change, Ser633 and Ser673 to proline [1]: twofold decrease in the binding affinity; stable complex formation with Scm in vitro (Scm): fails to form a stable complex
B2 | fails to stably associate with DNA | – | – | –
B3 | – | – | – | interaction with Flag-tagged Pho [3]: completely failed to interact
B4 | – | only poorly coimmunoprecipitated | severely compromised repressor activity | reduction of ChIP signals at Ubx PREs (PREs of PcG target genes): reduced only twofold to threefold
B5 | – | robustly coimmunoprecipitated | rescues repression of Ubx | –
